# From ChEMBL document CHEMBL4725241, “Discovery of BMS-986235/LAR-1219: A Potent Formyl Peptide Receptor 2 (FPR2) Selective Agonist for the Prevention of Heart Failure” (J Med Chem, 2020)
# The source made the active and inactive calls. The calls are words filed in the database; no cut-off is given here.
# Tests used:
# [1] = Clearance in human liver microsome at 0.1 umol/l and measured for 60 mins by LC-MS/MS analysis; format: ADME; conditions: microsomes, 1 h, 0.1 µM, dose 0.1 µmol/L
# Outline: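 Liver microsomes (1 mg protein/mL final) with an NADPH regenerating system were preincubated 5 min at 37°C, then given 0.1 µmol/L compound. Samples were taken at 0-60 min, quenched in methanol/acetonitrile with internal standard, and analysed by LC-MS/MS. Runs were in triplicate. kel came from 5-30 min points. CLint = kel/protein concentration (mL/min/mg protein).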
# Mus musculus = test: Cardioprotective activity in C57BL/6 mouse model of LAD coronary artery ligation-induced myocardial infarction assessed as reduction in LV chamber area at 0.3 mg/kg, po and measured after 28 days; format: functional, organism-based; conditions: time 28.0 day
# Outline: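 Male C57BL/6 mice (10-12 weeks) underwent permanent LAD ligation under ketamine/xylazine, with shams having an untightened suture. Compound (0.3 mg/kg/d) or vehicle was given by oral gavage once daily (5 mL/kg) from post-MI day 4 for 24 days. Endpoints were taken at 28 days post-MI; scar length was quantified from LV cross sections.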
# Cytochrome P450 3A4 = Cytochrome P450 3A4 (Homo sapiens, UniProt P08684); test: Inhibition of recombinant human CYP3A4; format: ADME
# Chain of Cytochrome P450 3A4 (P08684 whole entry): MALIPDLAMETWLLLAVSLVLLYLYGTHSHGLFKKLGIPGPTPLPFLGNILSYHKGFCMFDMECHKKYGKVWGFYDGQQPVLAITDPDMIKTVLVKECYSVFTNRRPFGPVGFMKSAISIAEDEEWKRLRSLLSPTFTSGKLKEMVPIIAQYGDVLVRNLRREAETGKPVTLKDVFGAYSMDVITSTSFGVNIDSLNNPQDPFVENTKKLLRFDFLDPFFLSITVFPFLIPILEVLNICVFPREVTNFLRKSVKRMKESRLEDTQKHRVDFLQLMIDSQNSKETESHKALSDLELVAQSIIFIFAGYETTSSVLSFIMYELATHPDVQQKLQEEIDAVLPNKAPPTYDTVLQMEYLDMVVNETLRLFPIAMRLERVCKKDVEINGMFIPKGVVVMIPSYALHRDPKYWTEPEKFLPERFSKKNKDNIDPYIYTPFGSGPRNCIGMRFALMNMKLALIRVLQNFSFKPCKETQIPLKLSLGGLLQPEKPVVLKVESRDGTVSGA
smiles,measurement,setting,value
COc1cc(F)c([C@@H]2CNC(=O)[C@H]2NC(=O)Nc2ccccc2)c(F)c1 [BMS-986235],CLH,[1],3.3 µL/min/mg
same,Activity,Mus musculus,Active
same,IC50,Cytochrome P450 3A4,> 20 µM
